Measurements published in ChEMBL document CHEMBL4610063, “Mangiferin: A promising natural xanthone from Mangifera indica for the control of acyclovir - resistant herpes simplex virus 1 infection” (Bioorg Med Chem, 2020).
≈ marks a conversion by molar mass, not a printed value. Calls of active or inactive are those of the source. The calls are words filed in the database; no cut-off is given here.

Assays:
Human alphaherpesvirus 1 [1] = test: Antiviral activity against ACV-resistant Herpes simplex virus 1 AR-29 infected in female Balb/c mouse assessed as reduction in skin lesion at 0.7% w/w applied topically 5 times a day at 3 hrs interval for 10 days; type: functional, organism-based
Summary of the method: (§1)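 Balb/c mice, 5 weeks old, six per group. Right mid-flank depilated under i.p. anaesthesia, needle-scarified 24 h later and inoculated with 70 μL HSV-1 AR-29 (10^5 PFU/mL). Topical 0.7% w/w O/W emulsion or ACV cream (50 mg/g) starts 4 h post-infection, 5 times daily for 10 days. Lesions are scored daily.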

Human alphaherpesvirus 1 [2] = test: Antiviral activity against ACV-sensitive Herpes simplex virus 1 KOS infected in African green monkey Vero cells assessed as inhibition of viral adsorption at 25 ug/mL preincubated for 30 mins and measured after 1 hr by plaque reduction assay; type: functional, organism-based; conditions: strain KOS
Summary of the method: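 Vero cells pre-chilled 30 min at 4 °C, then given mangiferin (3.12–25 μg/mL) together with HSV-1 KOS (10^5 PFU/mL); 1 h adsorption at 4 °C, then plaque reduction: agarose/DMEM overlay with 25 mM MgCl2, 72 h at 37 °C, formaldehyde fixation, crystal violet stain. %VI = 1 − PFU treated/PFU virus control; triplicate independent experiments.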

Human alphaherpesvirus 1 [3] = test: Antiviral activity against ACV-sensitive Herpes simplex virus 1 KOS infected in male Balb/c mouse assessed as reduction in vesicles at 0.7% w/w applied topically 5 times a day at 3 hrs interval for 10 days measured on day 2 post infection; type: functional, organism-based; conditions: strain KOS
Summary of the method: (§2)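 Balb/c mice (5 weeks, 22–27 g; six per group, sexes tested separately) had the right mid-flank depilated under i.p. anaesthesia and needle-scarified 24 h later. They were inoculated with 70 μL HSV-1 KOS (10^5 PFU/mL). From 4 h post-infection, O/W emulsion with 0.7% w/w mangiferin or ACV cream (50 mg/g) was applied topically 5 times daily for 10 days. Lesions were scored daily.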

Human alphaherpesvirus 1 [4] = test: Antiviral activity against ACV-resistant Herpes simplex virus 1 AR-29 infected in female Balb/c mouse assessed as change in dermis thickness at 0.7% w/w applied topically 5 times a day at 3 hrs interval for 10 days measured on day 10 post infection by H and E staining based histological analysis; type: functional, organism-based
Human alphaherpesvirus 1 [5] = test: Antiviral activity against ACV-sensitive Herpes simplex virus 1 KOS infected in female Balb/c mouse assessed as change in epidermis thickness at 0.7% w/w applied topically 5 times a day at 3 hrs interval for 10 days measured on day 10 post infection by H and E staining based histological analysis; conditions: strain KOS
Human alphaherpesvirus 1 [6] = test: Antiviral activity against ACV-sensitive Herpes simplex virus 1 KOS infected in female Balb/c mouse assessed as change in dermis thickness at 0.7% w/w applied topically 5 times a day at 3 hrs interval for 10 days measured on day 10 post infection by H and E staining based histological analysis; conditions: strain KOS
Human alphaherpesvirus 1 [7] = test: Antiviral activity against ACV-sensitive Herpes simplex virus 1 KOS infected in African green monkey Vero cells assessed as inhibition of viral infection at 6.25 ug/ml measured after 72 hrs by crystal violet staining based plaque reduction assay relative to control; type: functional; conditions: Human alphaherpesvirus 1, strain KOS
Summary of the method: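 Vero monolayers infected with HSV-1 KOS (10^5 PFU/mL) with mangiferin (3.12, 6.25, 12.5, 25 μg/mL) added at infection (0 h). Overlay of nutrient agarose with 25 mM MgCl2; plaques counted after 72 h at 37 °C, 5% CO2, fixed in 20% formaldehyde/PBS and stained with 0.5% crystal violet. %VI versus virus control; triplicate experiments.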

Human alphaherpesvirus 1 [8] = test: Antiviral activity against ACV-resistant Herpes simplex virus 1 AR-29 infected in male Balb/c mouse assessed as reduction in ulcerated lesion at 0.7% w/w applied topically 5 times a day at 3 hrs interval for 10 days measured on day 7 post infection; type: functional, organism-based; summary of the method: as §1
Human alphaherpesvirus 1 [9] = test: Antiviral activity against ACV-resistant Herpes simplex virus 1 AR-29 infected in African green monkey Vero cells assessed as inhibition of viral infection at 6.25 ug/ml measured after 72 hrs by crystal violet staining based plaque reduction assay relative to control; type: functional; conditions: Human alphaherpesvirus 1, AR-29, Vero
Summary of the method: (§3)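 Plaque reduction in Vero cells. Mangiferin at 3.12, 6.25, 12.5 or 25 μg/mL is added at infection (0 h) with HSV-1 (10^5 PFU/mL). Agarose overlay with 25 mM MgCl2, 72 h at 37 °C/5% CO2, 20% formaldehyde fix, 0.5% crystal violet stain. %VI is taken against virus control. IC50 comes from linear regression of inhibition curves. Triplicate independent experiments.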

Human alphaherpesvirus 1 [10] = test: Antiviral activity against ACV-sensitive Herpes simplex virus 1 KOS infected in female Balb/c mouse assessed as reduction in ulcerated lesion at 0.7% w/w applied topically 5 times a day at 3 hrs interval for 10 days measured on day 2 to day 7 post infection; type: functional, organism-based; conditions: strain KOS; summary of the method: as §2
Human alphaherpesvirus 1 [11] = test: Antiviral activity against ACV-resistant Herpes simplex virus 1 AR-29 infected in African green monkey Vero cells assessed as inhibition of viral adsorption at 12.5 ug/mL preincubated for 30 mins and measured after 1 hr by plaque reduction assay relative to control; type: functional; conditions: Human alphaherpesvirus 1, AR-29, Vero
Summary of the method: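 Vero cells pre-chilled 30 min at 4 °C, then given mangiferin (3.12–25 μg/mL) together with HSV-1 AR-29 (10^5 PFU/mL) for 1 h adsorption at 4 °C. Plaque reduction assay follows: nutrient agarose overlay with 25 mM MgCl2, 72 h at 37 °C/5% CO2, formaldehyde fixation, crystal violet stain. %VI = [1 − PFU treated/PFU virus control] × 100.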

Human alphaherpesvirus 1 [12] = test: Antiviral activity against ACV-resistant Herpes simplex virus 1 AR-29 infected in African green monkey Vero cells assessed as inhibition of viral infection at 3.12 ug/ml measured after 72 hrs by crystal violet staining based plaque reduction assay relative to control; type: functional; conditions: Human alphaherpesvirus 1, AR-29, Vero; summary of the method: as §3
Human alphaherpesvirus 1 [13] = test: Antiviral activity against ACV-resistant Herpes simplex virus 1 AR-29 infected in African green monkey Vero cells assessed as inhibition of viral infection measured after 72 hrs by crystal violet staining based plaque reduction assay; type: functional, organism-based; conditions: Human alphaherpesvirus 1, AR-29, Vero; summary of the method: as §3
[14] = Cytotoxicity against African green monkey Vero cells assessed as reduction in cell viability incubated for 72 hrs by MTT assay; type: cell-based; conditions: chlorocebus sabaeus
Summary of the method: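 Vero cells exposed to mangiferin 31.25–500 μg/mL for 72 h at 37 °C, 5% CO2. Viability read by MTT as At/Ac × 100 versus untreated cells; CC50 from linear regression.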

Human alphaherpesvirus 1 [15] = test: Antiviral activity against ACV-resistant Herpes simplex virus 1 AR-29 infected in male Balb/c mouse assessed as reduction in ulcerated lesion at 0.7% w/w applied topically 5 times a day at 3 hrs interval for 10 days measured on day 5 post infection; type: functional, organism-based; summary of the method: as §1
[16] = Selectivity index, ratio of CC50 for African green monkey Vero cells to IC50 for Herpes simplex virus 1 KOS infected in African green monkey Vero cells; type: toxicity; conditions: read-out: Ratio CC50/IC50
Summary of the method: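 SI = CC50 (Vero, MTT, 72 h) / IC50 from plaque reduction with mangiferin added at infection (0 h) against HSV-1 AR-29 or KOS; IC50 by linear regression of viral inhibition curves.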

[17] = Toxicity in Balb/c mouse infected with ACV-resistant Herpes simplex virus 1 AR-29 assessed as effect on body weight at 0.7% w/w applied topically 5 times a day at 3 hrs interval for 10 days measured on day 10 post infection; conditions: in vivo, topical_or_ocular

With `O=c1c2cc(O)c(O)cc2oc2cc(O)c([C@@H]3O[C@H](CO)[C@@H](O)[C@H](O)[C@H]3O)c(O)c12` [MANGIFERIN] the Activity (Human alphaherpesvirus 1 [1]) was “Active”, the inhibition (Human alphaherpesvirus 1 [2]) was “Active” and the Activity (Human alphaherpesvirus 1 [3]) was “inactive”. The Activity (Human alphaherpesvirus 1 [4]) was “inactive”, the Activity (Human alphaherpesvirus 1 [5]) was “inactive” and the Activity (Human alphaherpesvirus 1 [6]) was “inactive”. For the same molecule, the inhibition at 6.25 µg/mL (Human alphaherpesvirus 1 [7]) was 93.9%, the Activity (Human alphaherpesvirus 1 [8]) was “Active” and the inhibition at 6.25 µg/mL (Human alphaherpesvirus 1 [9]) was 94.4%. The Activity (Human alphaherpesvirus 1 [10]) was “inactive”, the inhibition at 12.5 µg/mL (Human alphaherpesvirus 1 [11]) was 71.3% and the inhibition at 3.12 µg/mL (Human alphaherpesvirus 1 [12]) was 57.6%. The IC50 (Human alphaherpesvirus 1 [13]) was 2.9 µg/mL (≈ 6.87 µM), the CC50 at 72 h [14] was > 500 µg/mL and the Activity (Human alphaherpesvirus 1 [15]) was “Active”. For the same molecule, the selectivity ratio [16] was > 143 and the Activity [17] was “Non-Toxic”.
